In brackets after ≈: the same amount, converted by molar mass.
Tests used:
Type in all cases: functional
Bacillus subtilis = test: Antimicrobial activity against Bacillus subtilis NCIM 2718 after 18 hrs by broth microdilution assay; conditions: NCIM 2718, 18 h
Outline: (§1)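 MIC by broth microdilution in Mueller Hinton broth, final inoculum 5 × 10⁵ CFU/ml. Compounds dissolved in absolute ethanol (10 mg per 1 ml stock), then serially diluted into successive wells. Incubated with organism at 37 °C for 18 h with growth and sterility controls, ethanol blank, and uninoculated dilutions checked for precipitation. Then 0.01% resazurin added, read after 2 h further incubation.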

Staphylococcus aureus = test: Antimicrobial activity against Staphylococcus aureus NCIM 5021 after 18 hrs by broth microdilution assay; conditions: NCIM 5021, 18 h; outline: as §1
Pseudomonas aeruginosa = test: Antimicrobial activity against Pseudomonas aeruginosa NCIM 5029 after 18 hrs by broth microdilution assay; conditions: NCIM 5029, 18 h; outline: as §1

Row | SMILES | MIC (Bacillus subtilis) | MIC (Staphylococcus aureus) | MIC (Pseudomonas aeruginosa)
1 | CN(C)[C@@H]1C(O)=C(C(N)=O)C(=O)[C@@]2(O)C(O)=C3C(=O)c4c(O)cccc4[C@@](C)(O)[C@H]3C[C@@H]12 [TETRACYCLINE] | 1 µM (≈ 0.444 µg/mL) | 2 µM (≈ 0.889 µg/mL) | 4 µM (≈ 1.78 µg/mL)
2 | C#CCN1C(=O)[C@]2(c3ccccc31)N(C)C[C@H](c1ccccc1O)[C@]21CC(=O)N(C)C1=O | 291 µM (≈ 125 µg/mL) | 291 µM (≈ 125 µg/mL) | 146 µM (≈ 62.7 µg/mL)
3 | CN1C(=O)C[C@@]2(C1=O)[C@@H](c1ccccc1O)CN(C)[C@@]21C(=O)Nc2ccccc21 | 639 µM (≈ 250 µg/mL) | 639 µM (≈ 250 µg/mL) | 80 µM (≈ 31.3 µg/mL)
4 | CC1(C)S[C@@H]2[C@H](NC(=O)[C@H](N)c3ccccc3)C(=O)N2[C@H]1C(=O)O [AMPICILLIN] | 168 µM (≈ 58.7 µg/mL) | 84 µM (≈ 29.4 µg/mL) | 168 µM (≈ 58.7 µg/mL)
5 | COc1ccc([C@H]2CN(C)[C@@]3(C(=O)N(Cc4ccccc4)c4ccccc43)[C@@]23CC(=O)N(C)C3=O)cc1 | 504 µM (≈ 250 µg/mL) | 252 µM (≈ 125 µg/mL) | 252 µM (≈ 125 µg/mL)
6 | CN1C(=O)C[C@@]2(C1=O)[C@@H](c1ccccc1O)CN(C)[C@@]21C(=O)N(C)c2ccccc21 | 617 µM (≈ 250 µg/mL) | 617 µM (≈ 250 µg/mL) | 77 µM (≈ 31.2 µg/mL)
7 | CN1C(=O)C[C@@]2(C1=O)[C@@H](c1ccc(Cl)cc1)CN(C)[C@@]21C(=O)N(C)c2ccccc21 | 590 µM (≈ 250 µg/mL) | 295 µM (≈ 125 µg/mL) | 147 µM (≈ 62.3 µg/mL)
8 | COc1ccc([C@H]2CN(C)[C@@]3(C(=O)Nc4ccccc43)[C@@]23CC(=O)N(C)C3=O)cc1 | 617 µM (≈ 250 µg/mL) | 617 µM (≈ 250 µg/mL) | 154 µM (≈ 62.4 µg/mL)
9 | COc1ccc([C@H]2CN(C)[C@@]3(C(=O)N(C)c4ccccc43)[C@@]23CC(=O)N(C)C3=O)cc1 | 596 µM (≈ 250 µg/mL) | 298 µM (≈ 125 µg/mL) | 298 µM (≈ 125 µg/mL)
10 | CN1C(=O)C[C@@]2(C1=O)[C@@H](c1ccc(Cl)cc1)CN(C)[C@@]21C(=O)Nc2ccccc21 | 610 µM (≈ 250 µg/mL) | 305 µM (≈ 125 µg/mL) | 152 µM (≈ 62.3 µg/mL)
11 | Cc1ccc([C@H]2CN(C)[C@@]3(C(=O)Nc4ccccc43)[C@@]23CC(=O)N(C)C3=O)cc1 | 642 µM (≈ 250 µg/mL) | 321 µM (≈ 125 µg/mL) | 321 µM (≈ 125 µg/mL)

From ChEMBL document CHEMBL1208687, “Synthesis, antibacterial activity evaluation and QSAR studies of novel dispiropyrrolidines” (2010)
